The text below walks through data of ChEMBL document CHEMBL3734686, “Synthesis, Photophysical Properties, and Biological Evaluation of trans-Bisthioglycosylated Tetrakis(fluorophenyl)chlorin for Photodynamic Therapy” (J Med Chem, 2015).

For data set [1], the system named is Heart. Briefly: Drug uptake in BALB/c mouse heart implanted with mouse 4T1 cells assessed per gram of tissue at 0.18 mg/kg, ip after 48 hrs by HPLC-based fluorescence analysis. The class given is ADME, organism-based. Particulars: in vivo. The procedure, abridged:
(§1)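 Female BALB/c mice bearing 4T1 thigh tumours received an i.p. dose in ethanol/PEG400/H2O (2/3/5) with 0.1% DMSO, or in saline, and were kept dark until killed. Tissues were weighed (100 mg), homogenised in CH3OH/DMSO/H2O (32/8/1) and centrifuged twice at 2300×g at 4°C. Supernatants were analysed by HPLC with fluorescence detection (λex 404/λem 654 nm or λex 400/λem 666 nm). n = 3 per time point.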

Another data set deals with U-251. Briefly: Photocytotoxicity against human U251 cells assessed as cell survival preincubated for 24 hrs followed by irradiation at 16 J/cm2 measured at 24 hrs by WST-8 assay. Type of data set: functional, cell-based. Particulars: U-251, light or radiation study. In short, it runs like this:
(§2)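 Cells (5 × 10^3/well) in DMEM with 10% FCS, 24 h at 37°C, 5% CO2; photosensitizer 1–50000 nM (1% DMSO final) for 24 h, washed, fresh medium. Irradiated with 100-W halogen lamp through λ>500 nm or λ>600 nm cutoff filter to 16 J·cm−2; WST-8 absorbance at 450 nm 24 h later, survival normalized to no-drug wells.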

The next data set has as its system Kidney. Briefly: Drug uptake in BALB/c mouse kidney implanted with mouse 4T1 cells assessed per gram of tissue at 0.18 mg/kg, ip after 24 hrs by HPLC-based fluorescence analysis. Type of data set: ADME, organism-based. Particulars: in vivo. In short, it runs like this: as §1
Data set [2] has as its system Heart. Nature of the data set: Drug uptake in BALB/c mouse heart implanted with mouse 4T1 cells assessed per gram of tissue at 0.18 mg/kg, ip after 24 hrs by HPLC-based fluorescence analysis. The class given is ADME, organism-based. Conditions: in vivo. The procedure, abridged: as §1
In another data set the test system is 4T1. Briefly: Drug uptake in mouse 4T1 cells implanted in BALB/c mouse assessed per gram of tissue at 0.18 mg/kg, ip after 12 hrs by HPLC-based fluorescence analysis. Particulars: in vivo. The class given is ADME, organism-based. In short, it runs like this:
(§3)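 Female BALB/c mice with 4T1 cells (1 × 10^6 in HBSS) implanted in left rear thigh; single i.p. dose, 7 in ethanol/PEG400/H2O (2/3/5) with 0.1% DMSO, mono-L-aspartyl chlorin e6 in saline; kept dark until sacrifice. Tissues washed, frozen, homogenized in CH3OH/DMSO/H2O (32/8/1), centrifuged 2300×g; supernatant analysed by HPLC with fluorescence detection; three animals per time point.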

A further data set has as its system Lung. Briefly: Drug uptake in BALB/c mouse lung implanted with mouse 4T1 cells assessed per gram of tissue at 0.18 mg/kg, ip after 48 hrs by HPLC-based fluorescence analysis. The class given is ADME, organism-based. Particulars: in vivo. In short, it runs like this:
as §1

In a further data set the test system is Zone of skin. Nature of the data set: Drug uptake in BALB/c mouse skin implanted with mouse 4T1 cells assessed per gram of tissue at 0.18 mg/kg, ip after 12 hrs by HPLC-based fluorescence analysis. The class given is ADME, organism-based. Conditions: in vivo. The procedure, abridged: as §3
In a further data set the test system is Stomach. Nature of the data set: Drug uptake in BALB/c mouse stomach implanted with mouse 4T1 cells assessed per gram of tissue at 0.18 mg/kg, ip after 12 hrs by HPLC-based fluorescence analysis. The class given is ADME, organism-based. Particulars: in vivo. In short, it runs like this: as §3
A further data set has as its system HeLa. Nature of the data set: Photocytotoxicity against human HeLa cells assessed as cell survival preincubated for 24 hrs followed by irradiation at 16 J/cm2 measured at 24 hrs by WST-8 assay. Type of data set: functional, cell-based. Conditions: light or radiation study. In short, it runs like this:
as §2

Data set [3] can be described thus: Ratio of drug level in tumor to skin in BALB/c mouse implanted with mouse 4T1 cells ip after 24 hrs. Particulars: in vivo.

Broadly, the EC50 is the concentration that produces a half-maximal response. As for `CN1CC2C3=N/C(=C(/c4c(F)c(F)c(S[C@@H]5O[C@H](CO)[C@@H](O)[C@H](O)[C@H]5O)c(F)c4F)C4=N/C(=C(/c5c(F)c(F)c(F)c(F)c5F)c5ccc([nH]5)/C(c5c(F)c(F)c(S[C@@H]6O[C@H](CO)[C@@H](O)[C@H](O)[C@H]6O)c(F)c5F)=C5/C=CC(=N5)C3c3c(F)c(F)c(F)c(F)c3F)C=C4)C2C1` (stereo not given in full), the Drug uptake in the data set on Heart [1] stood at 2.1 ng/g; in the data set on Kidney it was 18 ng; in the data set on Heart [2] it was 6.1 ng/g; in the data set with 4T1 it was 4 ng/g; with Lung, 11 ng; in the data set on Zone of skin, 0 ng. The Drug uptake with Stomach amounted to 20 ng/g. Further, the EC50 in the data set on U-251 and in the data set on HeLa was 0.5 nM each time. For the same molecule, the Ratio in data set [3] amounted to 60.
